According to paper PMC3475454 (Bioscience Reports, 2012):
Blank lines part the entries; values can stand above or below the compound they belong to.

How the values were obtained:
firefly luciferase [1] = conditions: cited from earlier work
Ultra-Glo luciferase = biological target: T1, Ultra-Glo luciferase (Photuris pensylvanica, UniProt Q27757); conditions: ref Promega Corporation web page; cited from earlier work
T1 sequence (Q27757 1-545): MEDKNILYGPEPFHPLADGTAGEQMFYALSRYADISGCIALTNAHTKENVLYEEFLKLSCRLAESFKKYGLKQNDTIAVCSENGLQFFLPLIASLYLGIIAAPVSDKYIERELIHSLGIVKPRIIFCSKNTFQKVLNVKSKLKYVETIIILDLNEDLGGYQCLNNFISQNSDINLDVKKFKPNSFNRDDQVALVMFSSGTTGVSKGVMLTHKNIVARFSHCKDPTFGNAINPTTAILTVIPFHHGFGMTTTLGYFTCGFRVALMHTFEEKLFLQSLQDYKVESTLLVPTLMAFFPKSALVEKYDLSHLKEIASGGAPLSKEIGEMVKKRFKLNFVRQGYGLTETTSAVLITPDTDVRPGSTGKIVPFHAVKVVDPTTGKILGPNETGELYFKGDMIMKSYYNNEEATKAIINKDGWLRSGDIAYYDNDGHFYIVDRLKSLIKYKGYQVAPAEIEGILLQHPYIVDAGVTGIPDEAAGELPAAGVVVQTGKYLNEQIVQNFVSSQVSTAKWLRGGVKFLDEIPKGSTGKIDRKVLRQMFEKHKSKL

firefly luciferase [2] = biological target: T2, firefly luciferase (Photinus pyralis, UniProt P08659); experiment: Firefly luciferase reporter; assay type: cell-based; conditions: 20 μM; for Firefly luciferase inhibition in cells: stably transfected cell lines
How it was run: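 Stably STF-transfected 70.4- and 55.1c-derived mouse hepatoma clones, with G418 removed at plating, were exposed in culture to 20 μM test compound (0.1% DMSO) for 1 h or 24 h. Cells were lysed in passive lysis buffer. Signal was normalised to Alamar Blue vitality and expressed as % untreated; n=3 and 4.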

[3] = system: β-catenin target genes Axin2 and Gpr49; experiment: Real-time RT-PCR of β-catenin target genes; assay type: cell-based, mouse; conditions: 20 μM, 24 h
firefly luciferase [4] = biological target: T2, firefly luciferase; experiment: Inhibition of pure commercially available firefly luciferase; assay type: biochemical; conditions: 10 μM, different enzyme concentrations
How it was run: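 Purified commercial firefly luciferase was prepared as a stock of 1 mg/ml in luciferase assay buffer lacking ATP and D-luciferin, supplemented with 0.1% BSA. Several enzyme concentrations were assayed with 10 μM test compound. Values are means of two experiments.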

firefly luciferase [5] = biological target: T2, firefly luciferase; experiment: Firefly luciferase activity assay in cell lysates, compound added to lysate; assay type: biochemical; conditions: for IC50: IC50 for firefly luciferase inhibition
Renilla luciferase = Renilla luciferase (Renilla reniformis, UniProt P27652); experiment: Renilla luciferase activity assay in cell lysates; assay type: biochemical; conditions: 20 μM added to lysates of Hepa1c1c7, 70.4 and 55.1c cells
How it was run: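 Hepa1c1c7, 70.4 and 55.1c cells were transfected with CMV-driven Renilla luciferase plasmid. After 24 h, cells were lysed in passive lysis buffer. 20 μM test compound (1% v/v of 2 mM DMSO stock) was added to the lysate 5 min before reading. Luminescence was read for 10 s; n=3 and 4.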

firefly luciferase [6] = biological target: T2, firefly luciferase; experiment: Monitoring of firefly luciferase in living cells with D-luciferin-ethylester; assay type: cell-based; conditions: 20 μM, 30 min pre-incubation, 70.4 K15 and 55.1c K65 cells
How it was run: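 Living 70.4 K15 and 55.1c K65 cells stably expressing firefly luciferase were pre-incubated for 30 min in medium with 20 μM test compound (37°C, 5% CO2) and then washed with PBS. After 5 min, signal was read on a plate reader over 4 min or on a CCD camera over 8 min; n=4.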

Gaussia luciferase = Gaussia luciferase activity assay in cell culture supernatant; assay type: biochemical; conditions: 20 μM, Hepa1c1c7, 70.4 and 55.1c cells
How it was run: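 Hepa1c1c7, 70.4 and 55.1c cells were transfected by Lipofectamine 2000 with an AP-1-responsive Gaussia luciferase vector. After 24 h, culture supernatant was taken. 20 μM test compound (1% v/v of 2 mM DMSO solution) was added 5 min before reading. Luminescence was read for 10 s; n=3 and 4.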

T2 sequence (P08659 whole entry): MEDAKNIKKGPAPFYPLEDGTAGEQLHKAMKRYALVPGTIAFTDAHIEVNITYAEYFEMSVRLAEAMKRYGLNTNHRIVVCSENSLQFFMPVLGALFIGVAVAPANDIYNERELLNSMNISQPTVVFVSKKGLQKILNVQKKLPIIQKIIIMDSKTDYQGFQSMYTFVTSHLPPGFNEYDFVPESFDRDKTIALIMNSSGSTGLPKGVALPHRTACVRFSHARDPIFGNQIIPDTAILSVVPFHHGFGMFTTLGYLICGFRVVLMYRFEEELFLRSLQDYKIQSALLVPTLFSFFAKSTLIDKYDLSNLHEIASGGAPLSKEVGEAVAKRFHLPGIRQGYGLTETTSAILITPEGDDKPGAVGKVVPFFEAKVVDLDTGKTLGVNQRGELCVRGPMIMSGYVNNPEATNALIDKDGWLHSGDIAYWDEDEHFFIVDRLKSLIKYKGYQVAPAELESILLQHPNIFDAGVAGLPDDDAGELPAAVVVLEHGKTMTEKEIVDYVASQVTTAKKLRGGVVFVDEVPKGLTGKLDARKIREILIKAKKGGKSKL
Sequence of Renilla luciferase (P27652 whole entry): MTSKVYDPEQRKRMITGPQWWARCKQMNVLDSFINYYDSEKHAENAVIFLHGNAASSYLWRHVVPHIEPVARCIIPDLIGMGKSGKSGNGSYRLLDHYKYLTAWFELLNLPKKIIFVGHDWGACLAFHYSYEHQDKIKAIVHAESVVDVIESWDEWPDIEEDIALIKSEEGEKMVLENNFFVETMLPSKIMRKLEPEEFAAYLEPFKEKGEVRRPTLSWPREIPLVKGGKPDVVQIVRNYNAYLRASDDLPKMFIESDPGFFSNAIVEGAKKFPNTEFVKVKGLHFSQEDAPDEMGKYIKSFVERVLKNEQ

- Firefly luciferase inhibition in cells (firefly luciferase [2]; 1 h incubation): weaker
- Firefly luciferase inhibition in cells (firefly luciferase [2]; 24 h incubation): disappeared in all cell lines
SMILES: Oc1ccc(/C=C/c2cc(O)cc(O)c2)cc1 [Resveratrol, 3,5,4′-trihydroxy-trans-stilbene]
- Mechanism of inhibition with respect to ATP and D-luciferin (firefly luciferase [1]): non-competitive
- Resistance of Ultra-Glo luciferase against inhibition (Ultra-Glo luciferase): more resistant

SMILES: Cc1cccc(/C=C/c2ccccc2)n1 [SIB-1893]
- Efficacy of firefly luciferase inhibition (firefly luciferase [1]; compared with NFκBAI4): somewhat lower efficacy

- Inhibition of pure firefly luciferase (firefly luciferase [4]): also inhibited
- Decay of the luminescence signal (firefly luciferase [5]; 1 μM, coenzyme A-free buffer, 9 min, compared with untreated lysate): somewhat less pronounced
- Quenching of remnant firefly signal by Renilla buffer (firefly luciferase [5]; 20 μM added to Renilla buffer): further improved
- Inhibition of firefly luciferase signals (firefly luciferase [5]; 20 μM added to lysates of untreated transiently transfected Hepa1c1c7, 70.4 and 55.1c cells): strongly inhibited
- IC50 (firefly luciferase [5]; lysate of 55.1cSTF K53 cells): 950 nM
- IC50 (firefly luciferase [5]; lysate of 55.1cSTF K65 cells): 1420 nM
- IC50 (firefly luciferase [5]; lysate of 70.4STF K15 cells): 850 nM
- IC50 (firefly luciferase [5]; lysate of 70.4STF K31 cells): 880 nM
- IC50 (firefly luciferase [5]; reaction buffer without coenzyme A, results not shown): ~1000 nM
- Mechanism of inhibition with respect to ATP and D-luciferin (firefly luciferase [5]; varied ATP and D-luciferin, mixed hyperbolic fit): non-competitive
- Effect on Renilla luciferase (Renilla luciferase): not affected
- Firefly luciferase activity in living cells (firefly luciferase [6]): effectively inhibits
- Duration of firefly luciferase inhibition in living cells (firefly luciferase [2]): > 24 h
- Firefly luciferase inhibition in cells (firefly luciferase [2]; 1 h incubation): strongly inhibited
- Luminescence of STF firefly luciferase reporter (firefly luciferase [2]; 24 h, transiently transfected Hepa1c1c7, 70.4 and 55.1c cells): strong decrease of luminescence
- Firefly luciferase inhibition in cells (firefly luciferase [2]; 24 h incubation): still pronounced
SMILES: COc1ccc(/C=C/c2ccccc2F)cc1 [NFκBAI4, (E)-2-fluoro-4′-methoxystilbene]
- mRNA levels of Axin2 and Gpr49 [3]: not accompanied by a decrease in mRNA levels
- Effect on Gaussia luciferase (Gaussia luciferase): not affected
- Firefly luciferase inhibition in cells (firefly luciferase [2]; 48 h incubation): still visible in 70.4-derived, but not in 55.1c-derived, cell lines
